Reference: ChEMBL document CHEMBL3407466, “Discovery of an oral respiratory syncytial virus (RSV) fusion inhibitor (GS-5806) and clinical proof of concept in a human RSV challenge study” (J Med Chem, 2015)

Tests used:
[1] = Lipophilicity, log D of the compound by chromatography; type: physicochemical
[2] = Oral bioavailability in Sprague-Dawley rat at 4 mg/kg; type: ADME, organism-based; conditions: in vivo
Summary of the method: (§1)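 IV parameters were taken from a 1 mg/kg dose given as a 30 min infusion.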

[3] = Ratio of AUC (0 to 12 hrs) in lung to AUC (0 to 12 hrs) in plasma of Sprague-Dawley rat at 1 mg/kg, iv; type: ADME, organism-based; design: dose 1 mg/kg, route intravenous
[4] = Oral bioavailability in cynomolgus monkey at 4 mg/kg; type: ADME, organism-based, Macaca fascicularis; conditions: in vivo
[5] = Volume of distribution at steady state in cynomolgus monkey; type: ADME, organism-based, Macaca fascicularis; conditions: in vivo, read-out: Vdss
[6] = Clearance in cynomolgus monkey at 1 mg/kg, iv administered as infusion over 30 mins; type: ADME, organism-based, Macaca fascicularis; design: dose 1 mg/kg, route intravenous; conditions: in vivo
Plasma [7] = experiment: Drug uptake in dog lung relative to plasma level; type: ADME, Canis lupus familiaris
[8] = Volume of distribution at steady state in beagle dog; type: ADME, organism-based, Canis lupus familiaris; conditions: in vivo, read-out: Vdss
[9] = Terminal half life in po dosed human; type: ADME, organism-based; conditions: in vivo, read-out: beta t1/2 (converted)
Plasma [10] = experiment: Drug uptake in epithelial lining fluid of Sprague-Dawley rat at 1 mg/kg, iv relative to plasma level; type: ADME, organism-based; design: dose 1 mg/kg, route intravenous; conditions: in vivo
[11] = Volume of distribution at steady state in Sprague-Dawley rat; type: ADME, organism-based; conditions: in vivo, read-out: Vdss
[12] = Clearance in Sprague-Dawley rat at 1 mg/kg, iv administered as infusion over 30 mins; type: ADME, organism-based; design: dose 1 mg/kg, route intravenous; conditions: in vivo; summary of the method: as §1
[13] = Terminal half life in po dosed beagle dog; type: ADME, organism-based, Canis lupus familiaris; conditions: in vivo, read-out: beta t1/2 (converted)
Lung = experiment: Drug uptake in lung tissue of Sprague-Dawley rat at 1 mg/kg, iv relative to plasma level; type: ADME, organism-based; design: dose 1 mg/kg, route intravenous; conditions: in vivo
[14] = Ratio of AUC (0 to 12 hrs) in epithelial lining fluid to AUC (0 to 12 hrs) in plasma of Sprague-Dawley rat at 1 mg/kg, iv; type: ADME, organism-based; design: dose 1 mg/kg, route intravenous
[15] = Clearance in beagle dog at 1 mg/kg, iv administered as infusion over 30 mins; type: ADME, organism-based, Canis lupus familiaris; design: dose 1 mg/kg, route intravenous; conditions: in vivo
[16] = Terminal half life in po dosed cynomolgus monkey; type: ADME, organism-based, Macaca fascicularis; conditions: in vivo, read-out: beta t1/2 (converted)
[17] = Terminal half life in po dosed Sprague-Dawley rat; type: ADME, organism-based; conditions: in vivo, read-out: beta t1/2 (converted)
[18] = Oral bioavailability in beagle dog at 4 mg/kg; type: ADME, organism-based, Canis lupus familiaris; conditions: in vivo
[19] = Drug uptake in bovine lung relative to plasma level; type: ADME, Bos taurus; conditions: cattle

Compound | chromatographic logD [1] | also measured
Cc1[nH]c2cc([C@@H]3CCCCN3C(=O)c3cc(Cl)ccc3NS(C)(=O)=O)nn2c(=O)c1C | 1.9 | 
Cc1[nH]c2cc([C@@H]3CCCCN3C(=O)c3ccccc3NS(C)(=O)=O)nn2c(=O)c1C | 1.3 | bioavailability [2]: 1.5%
Cc1[nH]c2cc([C@@H]3CCCCN3C(=O)c3ccccc3)nn2c(=O)c1C | 1.4 | 
Cc1[nH]c2cc([C@@H]3CCCCN3C(=O)c3ccccc3O)nn2c(=O)c1C | 1.1 | 
Cc1[nH]c2cc([C@@H]3CCCCN3C(=O)c3ccccc3N)nn2c(=O)c1C | 1.4 | 
CC(=O)Nc1ccccc1C(=O)N1CCCC[C@H]1c1cc2[nH]c(C)c(C)c(=O)n2n1 | 0.88 | 
COC(=O)Nc1ccccc1C(=O)N1CCCC[C@H]1c1cc2[nH]c(C)c(C)c(=O)n2n1 | 1.3 | 
Cc1[nH]c2cc([C@@H]3CCCCN3C(=O)c3ccccc3NS(=O)(=O)C3CC3)nn2c(=O)c1C | 1.6 | 
Cc1[nH]c2cc([C@@H]3CCCCN3C(=O)c3ccccc3N(C)S(C)(=O)=O)nn2c(=O)c1C | 1.1 | 
Cc1[nH]c2cc([C@@H]3CCCCN3C(=O)c3cccc(F)c3NS(C)(=O)=O)nn2c(=O)c1C | 1.3 | 
Cc1[nH]c2cc([C@@H]3CCCCN3C(=O)c3ccc(F)cc3NS(C)(=O)=O)nn2c(=O)c1C | 1.5 | 
Cc1[nH]c2cc([C@@H]3CCCCN3C(=O)c3cc(F)ccc3NS(C)(=O)=O)nn2c(=O)c1C | 1.4 | 
Cc1ccc(NS(C)(=O)=O)c(C(=O)N2CCCC[C@H]2c2cc3[nH]c(C)c(C)c(=O)n3n2)c1 | 1.7 | 
Cc1[nH]c2cc([C@@H]3CCCCN3C(=O)c3cc(C(F)(F)F)ccc3NS(C)(=O)=O)nn2c(=O)c1C | 1.9 | 
Cc1[nH]c2cc([C@@H]3CCCCN3C(=O)c3cc(Br)ccc3NS(C)(=O)=O)nn2c(=O)c1C | 2 | 
Cc1[nH]c2cc([C@@H]3CCCCN3C(=O)c3cc(-c4ccccc4)ccc3NS(C)(=O)=O)nn2c(=O)c1C | 2.6 | 
Cc1[nH]c2cc([C@@H]3CCCCN3C(=O)c3c(Cl)cccc3NS(C)(=O)=O)nn2c(=O)c1C | 1.8 | 
Cc1cn2nc([C@@H]3CCCCN3C(=O)c3ccccc3NS(C)(=O)=O)cc2nc1C | 3 | bioavailability [2]: 18%
Cc1nc2cc([C@@H]3CCCCN3C(=O)c3ccccc3NS(C)(=O)=O)nn2c(C)c1C | 2.7 | 
CNc1c(C)c(C)nc2cc([C@@H]3CCCCN3C(=O)c3ccccc3NS(C)(=O)=O)nn12 | 2.6 | 

Compound | chromatographic logD [1] | also measured
Cc1ccc(NS(C)(=O)=O)c(C(=O)N2CCCC[C@H]2c2cc3nc(C)c(C)cn3n2)c1 | 3.1 | bioavailability [2]: 86%
Cc1ccc(NS(C)(=O)=O)c(C(=O)N2CCCC[C@H]2c2cc3nc(C)c(C)c(C)n3n2)c1 | 3.1 | bioavailability [2]: 26%
CNc1c(C)c(C)nc2cc([C@@H]3CCCCN3C(=O)c3cc(C)ccc3NS(C)(=O)=O)nn12 | 2.8 | 
Cc1ccc(NS(C)(=O)=O)c(C(=O)N2CCCC[C@H]2c2cc3nc(C)cc(C)n3n2)c1 | 2.7 | 
Cc1ccc(NS(C)(=O)=O)c(C(=O)N2CCCC[C@H]2c2cc3nc(C4CC4)cc(C)n3n2)c1 | 3.5 | bioavailability [2]: 42%
Cc1ccc(NS(C)(=O)=O)c(C(=O)N2CCCC[C@H]2c2cc3nc(C4CC4)c(C)cn3n2)c1 | 4.1 | 
Cc1ccc(NS(C)(=O)=O)c(C(=O)N2CCCC[C@H]2c2cc3nc(C4CC4)ccn3n2)c1 | 3.7 | 
Cc1cn2nc([C@@H]3CCCCN3C(=O)c3cc(Cl)ccc3NS(C)(=O)=O)cc2nc1N1CCC1 | 3.8 | 
Cc1cn2nc([C@@H]3CCCCN3C(=O)c3cc(Cl)ccc3NS(C)(=O)=O)cc2nc1N1CC(F)C1 | 3.7 | 
Cc1cn2nc([C@@H]3CCCCN3C(=O)c3cc(Cl)ccc3NS(C)(=O)=O)cc2nc1N1CC(C#N)C1 | 3.3 | 
Cc1cn2nc([C@@H]3CCCCN3C(=O)c3cc(Cl)ccc3NS(C)(=O)=O)cc2nc1N1CC(O)C1 | 2.7 | bioavailability [2]: 42%
Cc1cn2nc([C@@H]3CCCCN3C(=O)c3cc(Cl)ccc3NS(C)(=O)=O)cc2nc1N1CC(N)C1 | 2.1 | bioavailability [2]: 67%
Cc1cn2nc([C@@H]3CCCCN3C(=O)c3cc(Cl)ccc3NS(C)(=O)=O)cc2nc1N1CCCC1 | 4.4 | 
Cc1cn2nc([C@@H]3CCCCN3C(=O)c3cc(Cl)ccc3NS(C)(=O)=O)cc2nc1N1CCC(F)(F)C1 | 4.2 | 
Cc1cn2nc([C@@H]3CCCCN3C(=O)c3cc(Cl)ccc3NS(C)(=O)=O)cc2nc1N1CC[C@@H](C#N)C1 | 3.7 | 
Cc1cn2nc([C@@H]3CCCCN3C(=O)c3cc(Cl)ccc3NS(C)(=O)=O)cc2nc1N1CC[C@H](C#N)C1 | 3.6 | 
Cc1cn2nc([C@@H]3CCCCN3C(=O)c3cc(Cl)ccc3NS(C)(=O)=O)cc2nc1N1CC[C@@H](O)C1 | 2.8 | bioavailability [2]: 71%
Cc1cn2nc([C@@H]3CCCCN3C(=O)c3cc(Cl)ccc3NS(C)(=O)=O)cc2nc1N1CC[C@H](O)C1 | 2.9 | 
Cc1cn2nc([C@@H]3CCCCN3C(=O)c3cc(Cl)ccc3NS(C)(=O)=O)cc2nc1N1CC[C@@H](N)C1 | 2 | 
Cc1cn2nc([C@@H]3CCCCN3C(=O)c3cc(Cl)ccc3NS(C)(=O)=O)cc2nc1N1CC[C@H](N)C1 [PRESATOVIR] | 2 | Kp [3]: 26; bioavailability [4]: 60%; Vd [5]: 4.95 L/kg; clearance [6]: 6 mL/min/kg; Drug uptake (Plasma [7]): Active; Vd [8]: 2.91 L/kg; half-life [9]: 35 h; Drug uptake (Plasma [10]): Not Active; Vd [11]: 9.75 L/kg; clearance [12]: 32.2 mL/min/kg; half-life [13]: 8.9 h; Drug uptake (Lung): Not Active; Kp [14]: 10; clearance [15]: 3.83 mL/min/kg; half-life [16]: 10 h; half-life [17]: 3.4 h; bioavailability [18]: 130%; bioavailability [2]: 46%; Drug uptake [19]: Active
